According to ChEMBL document CHEMBL1255435, “Mechanism of resistance of hepatitis C virus replicons to structurally distinct cyclophilin inhibitors” (Antimicrob Agents Chemother, 2010):

What was measured:
Hepatitis C virus [1] = assay: Antiviral activity against HCV subtype 1b Con1 infected in cyclosporine A/NIM-resistant human HuH7 cells assessed as reduction in viral RNA level after 48 hrs by qRT-PCR analysis; format: functional, organism-based, Hepacivirus hominis; details: Con1, Huh-7, 48 h
In short: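 CsA/NIM-resistant cells were cured of replicon: G418 removed, then 1 μM BILN2061 for 2 weeks and 5 μM for 2 more. Wild-type pCon1 replicon RNA was electroporated back in and cells selected in 250 μg/ml G418 for at least 2 weeks. Pooled colonies were treated 48 h with compound; EC50 came from qRT-PCR HCV RNA normalized to total RNA.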

Hepatitis C virus [2] = assay: Antiviral activity against HCV subtype 1b Con1 harboring NIM-resistant NS5A gene infected in human HuH7 cells assessed as reduction in viral RNA level after 48 hrs by qRT-PCR analysis; details: Con1, Huh-7, 48 h
Hepatitis C virus [3] = assay: Antiviral activity against cyclosporine A-resistant HCV subtype 1b Con1 infected in human HuH7 cells assessed as reduction in viral RNA level after 48 hrs by qRT-PCR analysis; details: Con1, Huh-7, 48 h
Hepatitis C virus [4] = assay: Antiviral activity against wild type HCV subtype 1b Con1 infected in human HuH7 cells assessed as reduction in viral RNA level after 48 hrs by qRT-PCR analysis; format: functional, organism-based, Hepacivirus hominis; details: Con1, Huh-7, 48 h
In short: (§1)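 Con1 genotype 1b subgenomic replicon Huh7 cells (clone A or derived lines) were seeded at 10,000/well overnight without G418. They were treated 48 h with serially diluted compound in 2% FBS and 0.5% DMSO. HCV RNA was measured by TaqMan qRT-PCR and normalized to total RNA. Six replicates per point; EC50 is the concentration giving 50% reduction in HCV RNA.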

Hepatitis C virus [5] = assay: Antiviral activity against HCV subtype 1b Con1 infected in human HuH7 cells assessed as reduction in viral RNA level after 48 hrs by qRT-PCR analysis; format: functional, organism-based, Hepacivirus hominis; details: Con1, Huh-7, 48 h; in short: as §1
Hepatitis C virus [6] = assay: Antiviral activity against cyclosporine A/NIM-resistant HCV subtype 1b Con1 infected in human HuH7 cells assessed as reduction in viral RNA level after 48 hrs by qRT-PCR analysis; details: Con1, Huh-7, 48 h
Hepatitis C virus [7] = assay: Antiviral activity against HCV subtype 1b Con1 harboring NS5A and NS5B C575G mutant […] infected in human HuH7 cells assessed as reduction in viral RNA level after 48 hrs by qRT-PCR analysis; format: functional, organism-based, Hepacivirus hominis; details: Con1, Huh-7, 48 h
Hepatitis C virus [8] = assay: Antiviral activity against HCV subtype 1b Con1 harboring wild type protease infected in human HuH7 cells assessed as reduction in viral RNA level after 48 hrs by qRT-PCR analysis; format: functional, organism-based, Hepacivirus hominis; details: Con1, Huh-7, 48 h; in short: as §1
Hepatitis C virus [9] = assay: Antiviral activity against cyclosporine A/NIM811-resistant HCV subtype 1b Con1 infected in human HuH7 cells assessed as reduction in viral RNA level after 48 hrs by qRT-PCR analysis; format: functional, organism-based, Hepacivirus hominis; details: Con1, Huh-7, 48 h; in short: as §1
Hepatitis C virus [10] = assay: Antiviral activity against HCV subtype 1b Con1 infected in human HuH7 cells assessed as reduction in viral RNA level after 48 hrs by qRT-PCR analysis relative to control; format: functional, Hepacivirus hominis, Huh-7
In short: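 Subgenomic genotype 1b Con1 replicon cells (clone A and derived lines) seeded 10,000/well overnight without G418, then treated 48 h with serially diluted compound in 2% FBS, 0.5% DMSO. HCV RNA quantified by TaqMan qRT-PCR, normalized to total RNA; six replicates per point. Percent inhibition versus control cells; EC50 is the concentration reducing HCV RNA by 50%.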

Hepatitis C virus [11] = assay: Antiviral activity against cyclosporine A/NIM811-resistant HCV subtype 1b Con1 infected in human HuH7 cells assessed as reduction in viral RNA level after 48 hrs by qRT-PCR analysis relative to control; format: functional, Hepacivirus hominis, Huh-7
In short: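 Clone A replicon cells were resistance-selected by 8-week passage with increasing CsA up to 5 μM, then 5 μM NIM811 for 5 more weeks, with 250 μg/ml G418. Control cells were passaged in 0.2% DMSO for the same period. Both were seeded at 10,000/well and treated 48 h with serial dilutions in 2% FBS/0.5% DMSO. HCV RNA was measured by qRT-PCR, normalized to total RNA. EC50 expressed as fold over DMSO control.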

Hepatitis C virus [12] = assay: Antiviral activity against HCV subtype 1b Con1 infected in human HuH7 cells assessed as reduction in viral RNA level after 48 hrs by MTS assay; details: Con1, Huh-7, 48 h

In the case of `C/C=C/C[C@@H](C)[C@@H](O)[C@H]1C(=O)N[C@@H](CC)C(=O)N(C)CC(=O)N(C)[C@@H]([C@@H](C)CC)C(=O)NC(C(C)C)C(=O)N(C)[C@@H](CC(C)C)C(=O)N[C@@H](C)C(=O)N[C@H](C)C(=O)N(C)C(CC(C)C)C(=O)N(C)[C@@H](CC(C)C)C(=O)N(C)[C@@H](C(C)C)C(=O)N1C` (single isomer, unassigned) [NIM811], the EC50 (Hepatitis C virus [1]) is reported as 170 nM, the EC50 (Hepatitis C virus [2]) is reported as 940 nM and the EC50 (Hepatitis C virus [3]) is reported as 830 nM. The EC50 (Hepatitis C virus [4]) was 120 nM, the EC50 (Hepatitis C virus [5]) was 84 nM and the EC50 (Hepatitis C virus [6]) was 3500 nM. It also gave an EC50 (Hepatitis C virus [7]) of 1140 nM, an EC50 (Hepatitis C virus [8]) of 230 nM and an EC50 (Hepatitis C virus [9]) of 1500 nM. For the same compound, the “fold change (FC)” value (Hepatitis C virus [10]) was 1 and the “fold change (FC)” value (Hepatitis C virus [11]) was 17.9.
Work on `COc1ccc2c(O[C@@H]3C[C@H]4C(=O)N[C@]5(C(=O)O)C[C@H]5/C=C\CCCCC[C@H](NC(=O)OC5CCCC5)C(=O)N4C3)cc(-c3csc(NC(C)C)n3)nc2c1` [CILUPREVIR] yielded an EC50 (Hepatitis C virus [5]) of 1.4 nM.
In the case of `C/C=C/C[C@@H](C)[C@@H](O)[C@H]1C(=O)N[C@@H](CC)C(=O)N(C)CC(=O)N(C)[C@@H](CC(C)C)C(=O)N[C@@H](C(C)C)C(=O)N(C)[C@@H](CC(C)C)C(=O)N[C@@H](C)C(=O)N[C@H](C)C(=O)N(C)[C@@H](CC(C)C)C(=O)N(C)[C@@H](CC(C)C)C(=O)N(C)[C@@H](C(C)C)C(=O)N1C` [CYCLOSPORINE], the EC50 (Hepatitis C virus [12]) is reported as 210 nM, the EC50 (Hepatitis C virus [3]) is reported as 3390 nM and the EC50 (Hepatitis C virus [6]) is reported as > 10000 nM.
